# Source: publication PMC4770456 (Food chemistry, 2016)
# pEC50, pIC50: −log10 of the molar value. Where two headings read alike, the source gives them in different places.
# How the values were obtained:
# PARP-1 = PARP-1 (Homo sapiens, UniProt P09874); assay: PARP-1 inhibitory assay; format: biochemical
# In short: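 Wells were histone-coated overnight at 4°C, blocked, then given activated DNA in PARP-1 and assay buffers. Test compound, diluted in 10% DMSO, was added before PARP-1 enzyme, followed by 1 h at 20°C. After washing, streptavidin-HRP was added (30 min, 20°C), then chemiluminescent substrate, with luminescence read at 410 nm. IC50 from triplicate measurements.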
# K-Ras = K-Ras (Homo sapiens, UniProt P01116); assay: K-Ras inhibitory assay; format: cell-based; details: for K-Ras (HT-29) IC50: HT-29 cells, EGF 5 ng/ml
# Sequence of K-Ras (P01116 1-188 isoform P01116-2): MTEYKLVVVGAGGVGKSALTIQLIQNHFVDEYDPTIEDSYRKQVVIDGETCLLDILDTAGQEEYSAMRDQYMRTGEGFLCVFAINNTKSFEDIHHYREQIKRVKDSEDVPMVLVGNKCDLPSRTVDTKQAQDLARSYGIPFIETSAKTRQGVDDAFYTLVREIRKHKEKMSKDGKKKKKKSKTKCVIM
# In short: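 HT-29 cells in RPMI-1640 with penicillin/streptomycin were exposed to test compound for 3 h at 37°C, 5% CO2. They were then PBS-washed, stimulated with EGF (5 ng/ml, 2 min) and lysed with protease inhibitor. Protein was quantified, and Ras GTPase chemiluminescent ELISA used anti-K-Ras (1:5000, 1 h, room temperature) with HRP secondary and a luminescence read-out. IC50 from triplicate measurements.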
# NF-κB p65 = NF-κB p65 (Homo sapiens, UniProt Q04206); assay: NF-κB p65 inhibitory assay; format: cell-based
# Sequence of NF-κB p65 (Q04206 whole entry): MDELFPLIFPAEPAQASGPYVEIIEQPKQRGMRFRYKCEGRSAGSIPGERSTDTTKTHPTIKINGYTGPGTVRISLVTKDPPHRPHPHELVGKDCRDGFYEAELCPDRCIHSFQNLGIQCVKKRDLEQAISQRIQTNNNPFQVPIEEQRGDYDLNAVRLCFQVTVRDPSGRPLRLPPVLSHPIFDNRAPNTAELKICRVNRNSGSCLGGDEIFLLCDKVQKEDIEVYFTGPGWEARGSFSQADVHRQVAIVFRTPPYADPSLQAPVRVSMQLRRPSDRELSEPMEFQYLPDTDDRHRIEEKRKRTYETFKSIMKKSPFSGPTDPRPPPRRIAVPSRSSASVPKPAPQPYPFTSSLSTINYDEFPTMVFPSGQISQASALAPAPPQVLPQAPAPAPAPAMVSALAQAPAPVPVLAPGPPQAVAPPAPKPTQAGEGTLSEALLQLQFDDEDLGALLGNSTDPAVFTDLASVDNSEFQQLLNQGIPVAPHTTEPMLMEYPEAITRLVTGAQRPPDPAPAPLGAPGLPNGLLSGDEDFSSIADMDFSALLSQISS
# HT-29 cells = assay: SRB cytotoxicity assay; format: cell-based, human; details: for pEC50: read-out: Cytotoxicity EC50
# [1] = read-out: PARP-1 IC50, enzyme assay
# [2] = read-out: Cytotoxicity (HT-29) IC50, HT-29 cells, 72 h, SRB
# Sequence of PARP-1 (P09874 whole entry): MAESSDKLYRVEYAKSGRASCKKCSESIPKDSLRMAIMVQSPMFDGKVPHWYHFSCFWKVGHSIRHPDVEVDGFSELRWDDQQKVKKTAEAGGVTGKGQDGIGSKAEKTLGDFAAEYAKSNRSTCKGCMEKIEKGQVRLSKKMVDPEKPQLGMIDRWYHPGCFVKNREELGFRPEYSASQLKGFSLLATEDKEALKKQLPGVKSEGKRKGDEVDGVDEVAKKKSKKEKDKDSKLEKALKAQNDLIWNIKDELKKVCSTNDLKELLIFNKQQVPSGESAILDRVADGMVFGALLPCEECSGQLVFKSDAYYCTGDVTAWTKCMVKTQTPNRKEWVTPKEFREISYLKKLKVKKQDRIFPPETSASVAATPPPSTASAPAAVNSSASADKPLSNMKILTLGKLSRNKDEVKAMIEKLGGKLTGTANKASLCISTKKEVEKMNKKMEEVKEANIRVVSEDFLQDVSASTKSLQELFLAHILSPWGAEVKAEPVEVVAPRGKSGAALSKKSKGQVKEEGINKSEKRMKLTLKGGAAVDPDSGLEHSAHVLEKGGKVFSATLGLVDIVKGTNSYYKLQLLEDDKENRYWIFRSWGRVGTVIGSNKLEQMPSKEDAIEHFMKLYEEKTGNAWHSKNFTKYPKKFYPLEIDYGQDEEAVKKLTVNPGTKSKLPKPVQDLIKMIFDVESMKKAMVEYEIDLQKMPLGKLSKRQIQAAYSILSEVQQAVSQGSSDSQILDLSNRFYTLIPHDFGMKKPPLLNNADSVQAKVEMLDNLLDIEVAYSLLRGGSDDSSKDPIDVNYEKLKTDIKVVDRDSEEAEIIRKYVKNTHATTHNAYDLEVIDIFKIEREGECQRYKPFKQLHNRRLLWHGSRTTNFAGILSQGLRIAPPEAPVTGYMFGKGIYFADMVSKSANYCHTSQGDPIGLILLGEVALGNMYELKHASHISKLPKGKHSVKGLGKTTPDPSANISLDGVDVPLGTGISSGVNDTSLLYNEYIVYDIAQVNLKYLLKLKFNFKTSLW
pIC50 (PARP-1; [1]),K-Ras (HT-29) IC50 (K-Ras),"NF-κB (HeLa) IC50 (NF-κB p65; p65, HeLa cells, TNFα)",SMILES,pIC50 (HT-29 cells; [2]),"pEC50 (HT-29 cells; HT-29 cells, 72 h, SRB)",further results
9.00,Not active,,"C=CCc1cc(OC)c(OC(C)C(OC(C)=O)c2ccc(OC)c(OC)c2)c(OC)c1 (stereo not drawn) [Compound 2, benzenemethanol, α-[(1, R)-1-[2,6-dimethoxy-4-(2-propen-1-yl)phenoxy]ethyl]-3,4-dimethoxy-1-acetate]",,,
5.51,Not active,Not active,"C/C=C/c1cc(OC)c2c(c1)C(C)C(c1cc(OC)c(OC)c(OC)c1)O2 (centres unmarked) [Compound 5, benzofuran, 2,3-dihydro-7-methoxy-3-methyl-5-(1E)-1-yl-2-(3,4,5-trimethoxyphenyl)]",8.52,8.52,
,,,"CC(=O)O[C@H]1C(=O)[C@@]2(C)[C@H]([C@H](OC(=O)c3ccccc3)[C@]3(O)C[C@H](OC(=O)[C@H](O)[C@@H](NC(=O)c4ccccc4)c4ccccc4)C(C)=C1C3(C)C)[C@]1(OC(C)=O)CO[C@@H]1C[C@@H]2O [paclitaxel, reference compound]",,,"pEC50 (HT-29 cells; Homo sapiens, HT-29, 72 h): 9.30; pIC50 (HT-29 cells; Homo sapiens, HT-29, read-out: Cytotoxicity (HT-29) IC50): 9.30"
,Not active,,"C=CCc1cc(OC)c(OC(C)C(OC(C)=O)c2ccc3c(c2)OCO3)c(OC)c1 (stereo not drawn) [Compound 4, 1,3-benzodioxole-5-methanol,α-[1-[2,6-dimethoxy-4-(2-propenyl)phenoxy]ethyl]-acetate]",7.62,7.62,"pIC50 (NF-κB p65; read-out: NF-κB (HeLa) IC50, p65, HeLa cells, TNFα): 8.47"
,,Not active,CC=Cc1cc(OC)cc(C(C)C(O)c2cc(OC)c(OC)c(OC)c2)c1 (centres unmarked) [Compound 1],,,pIC50 (PARP-1): 5.52; NF-κB inhibitory activity (in words) (NF-κB p65; HeLa cells): no NF-κB inhibitory activity; pIC50 (K-Ras): 4.98
